Laboratory results reported in paper PMC11831629 (The Journal of International Medical Research, 2025).
Bridge positions count the residues as written; N and C are the ends. Square brackets hold non-standard residues; d marks the D form. Peptide text beside a SMILES is read from it. * marks the point of attachment. X1 = CC[C@H](C)CCCCC(=O)*; Dab = NCC[C@H](N)C(=O)O

What was measured:
[1] = multicenter study; cited from earlier work
[2] = format: in vivo, human
Summary of the method: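 Elderly ICU patients without prior renal failure, AKI, RRT or ECMO received iv test compound for more than 3 days. AKI was a creatinine rise of more than 50% from baseline. Trough and peak plasma levels were measured by HPLC-MS/MS after at least six doses. AUCss,24h and Css,avg were derived with first-order elimination equations. ROC analysis gave sensitivity and specificity for AKI prediction.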

[3] = ROC curve analysis, critically ill elderly patients, 28 AKI vs 30 non-AKI

CC[C@H](C)CCCCC(=O)N[C@@H](CCN)C(=O)N[C@H](C(=O)N[C@@H](CCN)C(=O)N[C@H]1CCNC(=O)[C@H]([C@@H](C)O)NC(=O)[C@H](CCN)NC(=O)[C@H](CCN)NC(=O)[C@H](CC(C)C)NC(=O)[C@@H](Cc2ccccc2)NC(=O)[C@H](CCN)NC1=O)[C@@H](C)O [polymyxin B] (X1-[Dab]T[Dab][Dab][Dab][dF]L[Dab][Dab]T; lactam 4-C)
mortality rate of patients with PB-associated AKI higher than that of patients without AKI [1]: 17%
area under the ROC curve of Css,avg for prediction of PB-AKI ([2]; 95% CI 0.579-0.847): 0.713
area under the ROC curve of Cmin for prediction of PB-AKI ([2]; 95% CI 0.661-0.910): 0.786
cutoff value for Cmin for predicting AKI [2, 3]: 2940 ng/mL
cutoff value for Css,avg for predicting AKI [2, 3]: 4140 ng/mL
sensitivity of Cmin cutoff for prediction of PB-AKI ([2]; cutoff 2.94 mg/L): 78.57%
specificity of Cmin cutoff for prediction of PB-AKI ([2]; cutoff 2.94 mg/L): 80.00%
sensitivity of Css,avg cutoff for prediction of PB-AKI ([2]; cutoff 4.14 mg/L): 82.14
specificity of Css,avg cutoff for prediction of PB-AKI ([2]; cutoff 4.14 mg/L): 53.33%
